Assay results gathered from unrelated publications.
Each line is one published result; the experiments were not run side by side.
Organism: Candida albicans
Effect on: microbial growth
Method: broth dilution

SMILES | test system | conditions | MIC
C[C@@H]1[C@H](O)[C@@H](C)/C=C/C=C/C=C/C=C/C=C/C=C/C=C/[C@H](O[C@@H]2O[C@H](C)[C@@H](O)[C@H](N)[C@@H]2O)C[C@@H]2O[C@](O)(C[C@@H](O)C[C@@H](O)[C@H](O)CC[C@@H](O)C[C@@H](O)CC(=O)O[C@H]1C)C[C@H](O)[C@H]2C(=O)O | ATCC90028 | 48 h | 0.5 µg/mL
COc1ccc(N2N=C(C(C)=O)SC2=C(C#N)C(=O)c2ccc(Nc3cnccn3)cc2)cc1 | ATCC10231 |  | 25 µg/mL
OC(Cn1cncn1)(Cn1cncn1)c1ccc(F)cc1F | SP3902 | 48 h | 8 µM
C#CCON=C1C=CC(=C(C#N)c2ccccc2)C=C1 | ATCC10231 | 48 h | 32 µg/mL
C/C(=N\C(=S)/N=C(\C)c1c(O)c2ccccc2oc1=O)c1c(O)c2ccccc2oc1=O |  | 48 h | 3.9 µg/mL
Cc1ccc(N=Nc2c(N)nn3c(-c4ccc(C)cc4)cc(-c4ccc(OCc5ccccc5)cc4)nc23)cc1 | ATCC10231 |  | 31.3 µg/mL
COc1ccc(-n2nc(C(=O)c3ccc(Nc4cnccn4)cc3)sc2=N)cc1 | ATCC10231 |  | 50 µg/mL
OC(Cn1cncn1)(Cn1cncn1)c1ccc(F)cc1F | 1 | 24 h | 128 µg/mL
C/C(=N\CCNCCNCC/N=C(\C)c1c(O)c2ccccc2oc1=O)c1c(O)c2ccccc2oc1=O |  | 48 h | 15.6 µg/mL
CC(=O)C1=NN(c2ccc([N+](=O)[O-])cc2)C(=C(C#N)C(=O)c2ccc(Nc3cnccn3)cc2)S1 | ATCC10231 |  | 6.25 µg/mL
CC(=O)N1CCN(c2ccc(OCC3COC(Cn4ccnc4)(c4ccc(Cl)cc4Cl)O3)cc2)CC1 (stereo not shown) | 58288 | 48 h | 16 µM
C/C(=N\N=C(/C)c1c(O)c2ccccc2oc1=O)c1c(O)c2ccccc2oc1=O |  | 48 h | 125 µg/mL
Cc1ccc(N=Nc2c(N)nn3c(-c4ccco4)cc(-c4ccc(OCc5ccccc5)cc4)nc23)cc1 | ATCC10231 |  | 31.3 µg/mL
CC(C)c1ccc(/C=C2\N=C(SCC(=O)O)N(c3ccccc3)C2=O)cc1 | ATCC10 ATCC10231 |  | 21 µg/mL
COc1ccc(N2N=C(C(=O)c3ccc(Nc4cnccn4)cc3)SC2=C(C#N)C#N)cc1 | ATCC10231 |  | 12.5 µg/mL
CCCCCCCCCCCC(=O)ON=C1C=CC(=C(C#N)c2ccccc2)C=C1 | ATCC10231 | 48 h | 512 µg/mL
CC(=O)N1CCN(c2ccc(OCC3COC(Cn4ccnc4)(c4ccc(Cl)cc4Cl)O3)cc2)CC1 (stereo not shown) | ATCC10231 |  | 1.95 µg/mL
C[C@@H]1[C@H](O)[C@@H](C)/C=C/C=C/C=C/C=C/C=C/C=C/C=C/[C@H](O[C@@H]2O[C@H](C)[C@@H](O)[C@H](N)[C@@H]2O)C[C@@H]2O[C@](O)(C[C@@H](O)C[C@@H](O)[C@H](O)CC[C@@H](O)C[C@@H](O)CC(=O)O[C@H]1C)C[C@H](O)[C@H]2C(=O)O | SP3903 | 48 h | < 0.25 µM
C/C(=N\c1nc(N)nc(/N=C(\C)c2c(O)c3ccccc3oc2=O)n1)c1c(O)c2ccccc2oc1=O |  | 48 h | 62.5 µg/mL
N#CC(=C1C=CC(=NOC(=O)c2ccccc2)C=C1)c1ccccc1 | ATCC10231 | 48 h | 256 µg/mL
CC(=O)N1CCN(c2ccc(OCC3COC(Cn4ccnc4)(c4ccc(Cl)cc4Cl)O3)cc2)CC1 (stereo not shown) |  | 48 h | 1.95 µg/mL
CC(=O)N1CCN(c2ccc(OCC3COC(Cn4ccnc4)(c4ccc(Cl)cc4Cl)O3)cc2)CC1 (stereo not shown) | ATCC10231 | 48 h | 8 µg/mL
CC(=O)C1=NN(c2ccccc2)C(=C(C#N)C(=O)c2ccc(Nc3cnccn3)cc2)S1 | ATCC10231 |  | 100 µg/mL
CC(=O)ON=C1C=CC(=C(C#N)c2ccccc2)C=C1 | ATCC10231 | 48 h | 2 µg/mL
Cc1ccc(N=Nc2c(N)nn3c(-c4ccc(Cl)cc4Cl)cc(-c4ccc(OCc5ccccc5)cc4)nc23)cc1 | ATCC10231 |  | 31.3 µg/mL
